Experimental data reported in ChEMBL document CHEMBL1157298, “Bioactive dammarane triterpenes from the mangrove plant Bruguiera gymnorrhiza” (J Nat Prod, 2006).
Activity calls are given as the source filed them. No cut-off for these calls is given here.

Experiments:
HepG2 [1] = test: Induction of ARE in human HepG2 cells by luciferase assay; type: functional, cell-based
Procedure, shortened: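 Stably transfected HepG2 cells carrying an ARE-luciferase reporter. EC50 is the concentration giving activation halfway between the DMSO-control baseline and the maximum response at 20 µg/mL.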

[2] = target: Prostaglandin G/H synthase 1 (Homo sapiens) (UniProt P23219); test: Inhibition of COX1
Procedure, shortened: (§1)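 COX-1 and COX-2 activity read out as PGE2 production. Indomethacin served as the positive control.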

HepG2 [3] = test: Inhibition of TPA-induced NF-kappaB activation in human HepG2 cells by luciferase assay; type: functional, cell-based
Procedure, shortened: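 NFκB-luciferase reporter construct activated with TPA (phorbol ester). IC50 is the concentration that reduces TPA-activated NFκB luciferase activity by 50%.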

HepG2 [4] = test: Cytotoxicity against human HepG2 cells; type: cell-based
[5] = target: T1, Prostaglandin G/H synthase 2 (Homo sapiens, UniProt P35354); test: (§2) Inhibition of COX2; procedure, shortened: as §1
T1 sequence (P35354 whole entry): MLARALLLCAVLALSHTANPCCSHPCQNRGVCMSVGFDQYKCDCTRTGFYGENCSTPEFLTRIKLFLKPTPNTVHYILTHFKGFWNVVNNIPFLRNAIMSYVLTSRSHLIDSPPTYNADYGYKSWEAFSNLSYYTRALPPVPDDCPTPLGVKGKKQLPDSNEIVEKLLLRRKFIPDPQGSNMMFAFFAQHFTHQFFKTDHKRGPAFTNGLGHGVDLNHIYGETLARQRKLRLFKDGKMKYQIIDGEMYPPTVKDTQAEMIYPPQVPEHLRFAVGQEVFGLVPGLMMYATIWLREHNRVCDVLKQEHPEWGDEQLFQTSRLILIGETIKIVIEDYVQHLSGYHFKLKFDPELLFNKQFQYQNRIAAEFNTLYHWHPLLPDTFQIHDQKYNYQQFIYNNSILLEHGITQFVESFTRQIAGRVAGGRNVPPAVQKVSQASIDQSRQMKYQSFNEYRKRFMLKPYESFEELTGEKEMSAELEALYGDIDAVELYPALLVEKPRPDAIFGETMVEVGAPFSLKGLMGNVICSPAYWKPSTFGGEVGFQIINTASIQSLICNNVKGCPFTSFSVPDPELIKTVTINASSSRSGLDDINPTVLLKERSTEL

[6] = target: T2, Prostaglandin G/H synthase 2 (Homo sapiens) (UniProt P35354); test: as §2; procedure, shortened: as §1
T2 sequence (whole entry): T1 sequence (P35354 whole entry)

Sequence of Prostaglandin G/H synthase 1 (Homo sapiens) (P23219 whole entry): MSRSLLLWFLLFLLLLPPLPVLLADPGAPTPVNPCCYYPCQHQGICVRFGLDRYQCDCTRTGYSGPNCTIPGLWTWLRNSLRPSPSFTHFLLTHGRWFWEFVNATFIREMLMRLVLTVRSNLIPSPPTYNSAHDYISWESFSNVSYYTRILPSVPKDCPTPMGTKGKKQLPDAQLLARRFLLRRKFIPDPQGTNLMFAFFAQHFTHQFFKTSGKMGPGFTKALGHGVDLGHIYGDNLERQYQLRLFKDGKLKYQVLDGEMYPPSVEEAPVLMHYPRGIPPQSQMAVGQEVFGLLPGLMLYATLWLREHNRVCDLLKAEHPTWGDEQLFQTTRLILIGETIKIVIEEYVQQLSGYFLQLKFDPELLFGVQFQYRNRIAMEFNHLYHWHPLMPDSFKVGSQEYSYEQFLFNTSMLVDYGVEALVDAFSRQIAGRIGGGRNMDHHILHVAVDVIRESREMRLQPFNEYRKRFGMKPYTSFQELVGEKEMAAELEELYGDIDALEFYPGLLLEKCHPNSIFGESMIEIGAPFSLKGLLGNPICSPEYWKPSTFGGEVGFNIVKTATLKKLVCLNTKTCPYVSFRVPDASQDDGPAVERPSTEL

| EC50 (HepG2 [1]) | Activity [2] | IC50 (HepG2 [3]) | IC50 [5] | Structure (SMILES) | Activity (HepG2 [4]) | Activity [6] |
| --- | --- | --- | --- | --- | --- | --- |
| 30 µM |  |  |  | O=c1cc(-c2ccc(Br)cc2)oc2ccccc12 |  |  |
| 8 µM |  |  |  | O=c1cc(-c2ccccc2)oc2ccc3ccccc3c12 [BETA-NAPHTHOFLAVONE] |  |  |
| 7.8 µM | inactive | 1.4 µM | 0.37 µM | CCCCCCCCCCCCCCCCCC(=O)O[C@H]1C[C@@H](O)[C@]2(C)[C@H]3CC[C@@H]4[C@@H]([C@@](C)(O)CCC=C(C)C)CC[C@@]4(C)[C@]3(C)CC[C@H]2C1(C)C [BRUGUIERIN A] | Non-toxic |  |
| 9.4 µM | inactive |  |  | CCCCCCCCCCCCCCCCCC(=O)O[C@H]1CC[C@]2(C)[C@H]3[C@H](O)C[C@@H]4[C@@H]([C@@](C)(O)CCC=C(C)C)CC[C@@]4(C)[C@]3(C)CC[C@H]2C1(C)C [BRUGUIERIN B] | Non-toxic | inactive |

| Structure (SMILES) | EC50 (HepG2 [1]) | Activity [2] | IC50 (HepG2 [3]) | IC50 [5] | Activity (HepG2 [4]) | Activity [6] |
| --- | --- | --- | --- | --- | --- | --- |
| CCCCCCCCCCCCCCCCCC(=O)O[C@H]1C[C@@H](O)[C@]2(C)[C@H]3CC[C@@H]4[C@@H]([C@@](C)(O)C/C=C/C(C)(C)OO)CC[C@@]4(C)[C@]3(C)CC[C@H]2C1(C)C [BRUGUIERIN C] | 15.7 µM | inactive |  |  | Non-toxic | inactive |
| C[S+]([O-])CCCCN=C=S (stereo unspecified) [SULFORAPHANE] | 4 µM |  |  |  |  |  |
